Compound activity (PubChem BioAssay)
In the library only some 2.9% were active in any assay of this set; here they are far more common.
CHO-K1 Ca ag: counter-screen for M1 agonists: effect in parental CHO-K1 cells. Fluo-8 calcium fluorescence; scaled to maximal ATP response, vehicle zero. activation, % at 3 µM. 360,000 tested, 0.48% active. AID 602248; in the data active means activation above about 15%;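 further: untransfected CHO-K1 host cells lacking M1 receptor as counterscreen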
CHO parental Ca: counter-screen: ATP calcium response change in parental CHO cells; parental CHO-K1, ATP-induced calcium, Fluo-8 fluorescence; inhibition, % at 5.6 µM; 330,000 tested, 0.63% active; AID 463079;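 active means inhibition above that plate's mean sample inhibition plus 3 SD, cut at about 26% in these data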
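Material: Parental CHO cells | Reagent: ATP | Compound dosing: Single nominal dose of 5.6 µM per compound | Detection: Intracellular calcium via Fluo-8 no-wash fluorescent dye | Read-out: % inhibition of ATP-induced calcium mobilization | Benchmarks: Low control ATP plus DMSO, high control DMSO only | Replicates: Singlicate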
OX1R antag-1: antagonists of human orexin 1 receptor (OX1R); O43613; OX1R-expressing cells, FRET antagonist read-out; inhibition, % at 6.6 µM; 330,000 tested, 1.8% active; AID 485270; in the data active means inhibition mostly above about 38%, no sharp cut-off; inactive means mostly below about 40%
Target sequence (O43613 whole entry, looked up): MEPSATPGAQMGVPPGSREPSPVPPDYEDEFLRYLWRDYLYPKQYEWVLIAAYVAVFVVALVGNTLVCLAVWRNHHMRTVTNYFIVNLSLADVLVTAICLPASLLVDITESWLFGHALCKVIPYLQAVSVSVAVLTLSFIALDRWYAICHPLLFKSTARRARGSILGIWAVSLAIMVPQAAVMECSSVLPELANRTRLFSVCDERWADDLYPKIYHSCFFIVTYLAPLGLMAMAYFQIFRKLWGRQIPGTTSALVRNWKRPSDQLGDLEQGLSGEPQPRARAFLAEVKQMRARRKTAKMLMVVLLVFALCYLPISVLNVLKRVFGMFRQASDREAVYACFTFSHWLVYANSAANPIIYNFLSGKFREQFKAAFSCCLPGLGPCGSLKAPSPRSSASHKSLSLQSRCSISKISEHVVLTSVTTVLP
M1 PAM parental: nonselective activator or artifact in parental CHO-K1 calcium assay | ATP EC20, Fluo-8 calcium fluorescence; 0% at ATP EC20, 100% at ATP max | activation, % at 3 µM | 360,000 tested, 0.02% active;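 active means activation above the run cutoff, the mean activation of all test compounds plus 3 SD, cut at about 40% in these data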;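 further: peak over basal fluorescence ratio in a 140 s read after ATP addition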
OX1R antag-2: antagonists of human orexin 1 receptor; O43613; CHO/OX1R cells, Fluo-8 calcium fluorescence, orexin A; inhibition, % at 5 µM; 330,000 tested, 0.43% active; AID 434989;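 active means inhibition above its plate's threshold, mean inhibition of all tested compounds on the plate plus 3 SD, cut at about 37% in these data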
CHO-K1 Ca antag: counter-screen for M1 antagonists: effect in parental CHO-K1 cells; ATP-induced calcium, Fluo-8 fluorescence; inhibition, % at 3 µM; 360,000 tested, 0.6% active; AID 602250;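 active means inhibition above a per-plate cutoff, the plate's mean sample inhibition plus 3 SD, cut at about 24% in these data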
OX1R Ca confirm: confirmation of human orexin 1 receptor antagonists; shares compounds with OX1R antag-2; CHO/OX1R cells, orexin A calcium Fluo-8 fluorescence; inhibition, % at 5 µM; 1,100 tested, 38% active; AID 492963; in the data active means inhibition above about 29%
CHO Ca counter: counter-screen: parental CHO calcium response change, triplicate; shares compounds with OX1R antag-2; parental CHO-K1, ATP-induced calcium, Fluo-8 fluorescence; inhibition, % at 5.6 µM; 1,100 tested, 9.3% active; AID 492965;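 active means inhibition above a per-plate limit, the mean inhibition of that plate's test compounds plus 3 SD, cut at about 25% in these data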
OX1R HTRF confirm: OX1R (human) antagonism, HTRF confirmed; shares compounds with OX1R antag-1; 1,800 tested, 49% active; OX1R-expressing cells, HTRF antagonist assay; inhibition, % at 6.6 µM; AID 492964; in the data active means inhibition above about 55%;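 further: CHO cells expressing OX1R stimulated with orexin A at about EC80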
CHO-K1 HTRF cnt: counter-screen: parental CHO-K1 HTRF response; 1,800 tested, 48% active; parental CHO-K1 cells, HTRF counterscreen; shares compounds with OX1R antag-1; inhibition, % at 6.6 µM; AID 493232; in the data active means inhibition above about 17%
Each line names hits and unclear results; the compound was inactive in the other large screens (follow-up assays come after a bar, where shown).

COc1ccc(N(CC(=O)NCCc2ccc(C)cc2)S(=O)(=O)c2c(C)noc2C)cc1	OX1R antag-1 55 | OX1R Ca confirm 34 | CHO Ca counter inactive | OX1R HTRF confirm 84 | CHO-K1 HTRF cnt inactive
Cc1cccc(NC(=O)NNC(=O)c2cc(-c3ccccc3Cl)nc3ccccc23)c1	OX1R antag-1 83, OX1R antag-2 44 | OX1R Ca confirm 38 | CHO Ca counter inactive | OX1R HTRF confirm 92 | CHO-K1 HTRF cnt inactive
CCN(CC(=O)Nc1ccc(NC(C)=O)cc1)C(=O)c1cn(-c2ccccc2)nc1-c1cccs1	none (no result: CHO parental Ca, OX1R antag-1, OX1R antag-2)
C/C=C(\C)C(=O)OC1c2c(ccc3ccc(=O)oc23)OC(C)(C)C1OC(C)=O (stereo not drawn)	none
COc1ccccc1NC(=O)COC(=O)c1ccc2c(c1)nc(C)n2-c1ccccc1	none
Cc1ccc(NC(=O)c2ccc(NCCCN3CCC(C)CC3)c([N+](=O)[O-])c2)c(C)c1	none
COc1cc(-c2cc(=O)c3ccccc3o2)ccc1O	none
O=C(Nc1c2c(nc3ccccc13)CCCC2)c1cccc([N+](=O)[O-])c1	none
O=C(Nc1ccc(N2CCCCC2)cc1)C1CCCN1S(=O)(=O)c1ccc(F)cc1 (stereo not drawn)	none
C#Cc1ccc(CN2CCC(C(=O)Nc3ccc(Oc4ccccc4)nc3)CC2)cc1	none
Cc1nn(Cc2ccccc2)c(Cl)c1/C=C/C(=O)OC(C)C(=O)N1CCCC1 (stereo not drawn)	none
COc1ccc(NC(=S)N2CCC(C(=O)c3ccc(F)cc3)CC2)cc1	none (no result: CHO parental Ca, OX1R antag-1, OX1R antag-2)
CN(Cc1ccccc1)C(=O)Cn1c(=O)oc2cc(S(=O)(=O)NCc3ccccc3)ccc21	OX1R antag-1 48 | OX1R Ca confirm 47 | CHO Ca counter inactive | OX1R HTRF confirm 88 | CHO-K1 HTRF cnt inactive
O=C(CCCOc1ccccc1)Nc1cccc([N+](=O)[O-])c1	none | OX1R Ca confirm inactive | CHO Ca counter inactive
CSCCC(NS(=O)(=O)c1ccc(C)cc1)C(=O)NNC(=O)c1csc(N2CCOCC2)n1 (stereo not drawn)	none (no result: CHO parental Ca, OX1R antag-1, OX1R antag-2)
O=C(c1[nH]ncc1-c1cccc(Br)c1)C1CO1 (stereo not drawn)	none
Cc1ccc(S(=O)(=O)N2CCCC2=O)c(C)c1N(C)S(C)(=O)=O	none
Cc1ccc(SCc2c(C(=O)N/N=C/c3ccc4c(c3)OCO4)nnn2-c2nonc2N)cc1	OX1R antag-1 60.3 | OX1R Ca confirm inactive | CHO Ca counter inactive | OX1R HTRF confirm 81.8 | CHO-K1 HTRF cnt inactive
CCn1c(N)c(C(=O)Nc2ccccc2C(=O)OC)sc1=S	OX1R antag-1 83 | OX1R Ca confirm 42 | CHO Ca counter inactive | OX1R HTRF confirm 86 | CHO-K1 HTRF cnt inactive
Cc1cccc(N2CC(C(=O)NCCC3=CCCCC3)CC2=O)c1C (stereo not drawn)	none
CN1C2CCC1/C(=C/c1cccn1C)C(=O)/C2=C\c1cccn1C	none | OX1R Ca confirm inactive | CHO Ca counter inactive
Cc1c(C(=O)NCc2ccc3c(c2)OCO3)oc2ccc(Br)cc12	none
COc1cc(C)ccc1OCC(=O)OCC(=O)c1[nH]c(C)c(C(C)=O)c1C	none
Cc1nc2c(-c3ccccc3)c(C)nn2c(N)c1-c1ccccc1	OX1R antag-1 81, OX1R antag-2 46 | OX1R Ca confirm inactive | CHO Ca counter inactive | OX1R HTRF confirm 79 | CHO-K1 HTRF cnt inactive
Cc1ccc2nc3nc(NCC4CCCO4)c(C(=O)NC4CCCC4)cc3c(=O)n2c1 (stereo not drawn)	none
O=C(CN1C(=O)NC(c2ccccc2)(c2ccccc2)C1=O)NCCc1ccc(F)cc1	OX1R antag-1 69 | OX1R Ca confirm 31 | CHO Ca counter inactive | OX1R HTRF confirm 56 | CHO-K1 HTRF cnt inactive
CCN(Cc1ccccc1)C(=O)CN1C(=O)NC(CC)(c2ccc(F)cc2)C1=O (stereo not drawn)	none
CCOc1ccccc1C(=O)Nc1ccc(C(=O)c2ccccc2)cc1	OX1R antag-1 55.4 | OX1R Ca confirm inactive | CHO Ca counter inactive | OX1R HTRF confirm 66.7 | CHO-K1 HTRF cnt 17.9
CC1(C)CC(=O)/C(=C(\O)Cc2ccccc2)C(=NCCCCCC(=O)O)C1	none
Cc1nn(CCCC(=O)Nc2c(F)cc(F)cc2Br)c(C)c1[N+](=O)[O-]	none
O=C1N[C@@H](c2ccccc2)COC(=O)[C@@H](Cc2ccc(F)cc2)C/C=C\C[C@@H]1CC(=O)N(CCO)Cc1ccccc1	CHO-K1 Ca ag 17.2 | OX1R Ca confirm 62.6 | CHO Ca counter inactive
O=C(O)c1ccc(N2C(=O)c3ccc(C(=O)c4cccc([N+](=O)[O-])c4)cc3C2=O)cc1	none
Cc1nnc(SCCN2C(=O)c3ccccc3C2=O)nc1C	none
O=[N+]([O-])c1ccc(O)c(/C=N/Nc2ccccc2Cl)c1	OX1R antag-1 81 | OX1R Ca confirm 37 | CHO Ca counter inactive | OX1R HTRF confirm 84 | CHO-K1 HTRF cnt inactive
CC(C)(C)c1cc(C(=O)NNC(=O)Nc2ccccc2)n(Cc2ccccc2)n1	none
Cc1sc(NC(=O)Cn2[nH]c(=O)c3ccccc3c2=O)nc1-c1ccccc1	OX1R antag-1 74, OX1R antag-2 39 | OX1R Ca confirm 43 | CHO Ca counter inactive | OX1R HTRF confirm 76 | CHO-K1 HTRF cnt inactive
CCN(CC)c1ccc(/C=N/NC(=O)c2ccco2)c(O)c1	OX1R antag-1 68.2, OX1R antag-2 36.1 | OX1R Ca confirm 72.8 | CHO Ca counter inactive | OX1R HTRF confirm 87.9 | CHO-K1 HTRF cnt inactive
NC(=O)C1CN(C(=O)c2cccc(S(=O)(=O)N3CCc4ccccc43)c2)c2ccccc2O1 (stereo not drawn)	OX1R antag-1 69.0, OX1R antag-2 51.9 | OX1R Ca confirm 37.4 | CHO Ca counter inactive | OX1R HTRF confirm 67.0 | CHO-K1 HTRF cnt inactive
CSc1cccc(NC(=O)NCc2cccc(CNC(=O)Nc3cccc(SC)c3)c2)c1	none
Cn1c2ccccc2c2cc(/C=N/NC(=O)c3ccccc3F)ccc21	OX1R antag-1 102.4 | OX1R Ca confirm inactive | CHO Ca counter inactive | OX1R HTRF confirm 94.4 | CHO-K1 HTRF cnt inactive
O=C(CNC1CCCCC1)Nc1cccc([N+](=O)[O-])c1	none
COCCN(Cc1nc2ccccc2c(=O)[nH]1)C(=O)COc1c(C)cc(Cl)cc1C	OX1R antag-1 58.4, OX1R antag-2 39.2 | OX1R Ca confirm inactive | CHO Ca counter inactive | OX1R HTRF confirm 70.1 | CHO-K1 HTRF cnt inactive
Cc1ccc(-c2c(C(=O)N/N=C/c3ccc4c(c3)OCO4)nnn2-c2nonc2N)cc1	OX1R antag-1 74.2 | OX1R Ca confirm inactive | CHO Ca counter inactive | OX1R HTRF confirm 88.0 | CHO-K1 HTRF cnt inactive
